From ChEMBL document CHEMBL3044828, “Synthesis of 1-acyl-3-isopropenylbenzimidazolone derivatives and their activity against Botrytis cinerea” (J Agric Food Chem, 2010)
Converted amounts (≈) assume the structure as drawn.

Each molecule was assayed on Botrytis cinerea (assay: Fungicidal activity against Botryotinia fuckeliana assessed as inhibition of spore germination at 25 degC after 6 hr by microscopic analysis).
Format: functional, organism-based
In short: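 B. cinerea strain from a university plant disease institute, grown 2 weeks at 20 °C on PDA; conidia scraped into sterile water, filtered through cheesecloth, suspended in 0.1% Tween 20 and adjusted to 1.0 × 10⁶ spores/mL. Samples taken up in methanol and diluted in sterile water to a concentration series (methanol <1% final); 1% methanol control. 10 μL spore–sample aliquots on glass slides in triplicate, moist chamber, germination scored microscopically.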
`C=C(C)n1c(=O)n(C(=O)c2ccco2)c2ccccc21` showed an IC50 of 104 µg/mL (≈ 387 µM).
`C=C(C)n1c(=O)n(C(=O)c2ccncc2)c2ccccc21` was tested, and the IC50 was 152 µg/mL (≈ 544 µM).
`C=C(C)n1c(=O)n(C(=O)CCCCC)c2ccccc21` showed an IC50 of 129 µg/mL (≈ 475 µM).
`C=C(C)n1c(=O)n(C(=O)C(C)C)c2ccccc21` gave an IC50 of 134 µg/mL (≈ 548 µM).
`C=C(C)n1c(=O)n(C(=O)C(CC)CC)c2ccccc21` gave an IC50 of 277 µg/mL (≈ 1020 µM).
`C=C(C)n1c(=O)n(C(=O)CCC(C)C)c2ccccc21` showed an IC50 of 335 µg/mL (≈ 1230 µM).
Molecule `C=C(C)n1c(=O)n(C(=O)Cc2ccccc2)c2ccccc21` has an IC50 of 168 µg/mL (≈ 576 µM).
In the case of `C=C(C)n1c(=O)n(C(=O)Cc2ccc(Cl)cc2)c2ccccc21`, the IC50 is reported as 17.3 µg/mL (≈ 52.8 µM).
Work on `C=C(C)n1c(=O)n(C(=O)Cc2ccc3ccccc3c2)c2ccccc21` yielded an IC50 greater than 500 µg/mL.
For `C=C(C)n1c(=O)n(C(=O)CCc2ccccc2)c2ccccc21`, the IC50 was 126 µg/mL (≈ 410 µM).
`C=C(C)n1c(=O)n(C(=O)C(CC)c2ccccc2)c2ccccc21` (configuration not stated) gave an IC50 of 186 µg/mL (≈ 580 µM).
For `C=C(C)n1c(=O)n(C(=O)Cc2ccc(OC)cc2)c2ccccc21`, the IC50 was 118 µg/mL (≈ 366 µM).
`C=C(C)n1c(=O)n(C(=O)COc2ccccc2)c2ccccc21` showed an IC50 of 303 µg/mL (≈ 983 µM).
In the case of `C=C(C)n1c(=O)n(C(=O)COc2ccc(Cl)cc2)c2ccccc21`, the IC50 is reported as 108 µg/mL (≈ 315 µM).
For `C=C(C)n1c(=O)n(C(=O)CCCc2c[nH]c3ccccc23)c2ccccc21`, the IC50 was 302 µg/mL (≈ 839 µM).
With `C=CC(=O)n1c(=O)n(C(=C)C)c2ccccc21` the IC50 was 32.2 µg/mL (≈ 141 µM).
For `C=C(C)C(=O)n1c(=O)n(C(=C)C)c2ccccc21`, the IC50 was 64 µg/mL (≈ 264 µM).
For `C=C(C)n1c(=O)n(C(=O)c2ccccc2)c2ccccc21`, the IC50 was 81.9 µg/mL (≈ 294 µM).
`C=C(C)n1c(=O)n(C(=O)c2ccc([N+](=O)[O-])cc2)c2ccccc21` gave an IC50 of 93.3 µg/mL (≈ 289 µM).
In the case of `C=C(C)n1c(=O)n(C(=O)c2ccccc2[N+](=O)[O-])c2ccccc21`, the IC50 is reported as 442 µg/mL (≈ 1370 µM).
`C=C(C)n1c(=O)n(C(=O)c2ccc(Cl)cc2)c2ccccc21` showed an IC50 of 66.8 µg/mL (≈ 214 µM).
Work on `C=C(C)n1c(=O)n(C(=O)c2ccccc2Cl)c2ccccc21` yielded an IC50 of 17.2 µg/mL (≈ 54.9 µM).
Work on `C=C(C)n1c(=O)n(C(C)=O)c2ccccc21` yielded an IC50 greater than 500 µg/mL.
Work on `C=C(C)n1c(=O)n(C(=O)CC)c2ccccc21` yielded an IC50 greater than 500 µg/mL.
`C=C(C)n1c(=O)n(C(=O)CCC)c2ccccc21` showed an IC50 greater than 500 µg/mL.
With `C=C(C)n1c(=O)n(C(=O)CCCC)c2ccccc21` the IC50 was 254 µg/mL (≈ 984 µM).
Molecule `Cc1cc(C)nc(Nc2ccccc2)n1` [PYRIMETHANIL] has an IC50 of 209 µg/mL (≈ 1050 µM).
